Reference: ChEMBL document CHEMBL5214966, “Discovery of BT8009: A Nectin-4 Targeting Bicycle Toxin Conjugate for the Treatment of Cancer” (J Med Chem, 2022)
In brackets after ≈: the same amount, converted by molar mass. Activity calls are given as the source filed them. The calls are words filed in the database; no cut-off is given here. *1 amine or outer side, *2 acyl side, *3 side chain or, on linkers, in order; H or OH if unused. Where a SMILES comes first, the peptide text is derived from it. Bridges are numbered along the chain shown (N, C = ends). [ ]: non-standard residue; d: D form. TATA = O=C(CC[*:1])N1CN(C(=O)CC[*:2])CN(C(=O)CC[*:3])C1

Tests used:
[1] = Stability in human plasma assessed as half life measured upto 24 hrs by LC-MS/MS analysis; assay type: ADME, cell-free
Nectin-4 = target: T1, Nectin-4 (Homo sapiens, UniProt Q96NY8); test: Displacement of tracer from C-terminal FLAG-tagged human Nectin-4 (32 to 349 residues) expressed in baculovirus infected sf9 cells assessed as inhibition constant measured at 5 to 10 mins interval for 60 mins by fluorescence polarization assay
T1 sequence (Q96NY8 whole entry): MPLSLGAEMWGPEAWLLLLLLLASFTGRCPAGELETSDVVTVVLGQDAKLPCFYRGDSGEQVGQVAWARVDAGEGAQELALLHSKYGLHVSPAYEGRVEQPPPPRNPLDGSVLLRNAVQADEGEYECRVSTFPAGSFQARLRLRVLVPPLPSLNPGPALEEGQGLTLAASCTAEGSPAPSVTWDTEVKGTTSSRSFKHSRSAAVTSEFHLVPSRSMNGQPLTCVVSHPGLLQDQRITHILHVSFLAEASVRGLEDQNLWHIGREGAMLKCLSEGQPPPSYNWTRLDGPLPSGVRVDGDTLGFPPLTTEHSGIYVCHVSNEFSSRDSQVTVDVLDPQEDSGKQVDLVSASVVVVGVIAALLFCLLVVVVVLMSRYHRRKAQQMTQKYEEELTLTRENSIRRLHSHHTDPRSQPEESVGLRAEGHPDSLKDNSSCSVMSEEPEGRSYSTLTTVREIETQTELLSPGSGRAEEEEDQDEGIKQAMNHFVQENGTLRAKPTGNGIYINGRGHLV

[2] = Stability in mouse plasma assessed as half life measured upto 24 hrs by LC-MS/MS analysis; assay type: ADME, cell-free
[3] = Thermodynamic solubility of the compound in phosphate buffer at pH 7.4; assay type: physicochemical; conditions: read-out: Therm_solubility
Summary of the method: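 Thermodynamic solubility measured in phosphate buffer at pH 7.4, expressed in mg/mL.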

[4] = Volume of distribution at steady state in mouse at 3 mg/kg, iv administered as bolus injection; assay type: ADME, organism-based; conditions: in vivo, read-out: Vdss
Summary of the method: (§1)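 Mouse pharmacokinetics after a single 3 mg/kg IV bolus. Terminal half-life, plasma clearance (mL/min/kg) and steady-state volume of distribution (L/kg) were derived from plasma levels.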

[5] = Clearance in mouse plasma at 3 mg/kg, iv administered as bolus injection; assay type: ADME, organism-based; summary of the method: as §1
[6] = Toxicity in Balb/c mouse assessed as drug tolerability at 3 to 5 mg/kg, iv administered as bolus injection measured upto 42 days; assay type: organism-based; conditions: in vivo, 1008 h, dose 3-5 mg/kg, time < 42 day
Summary of the method: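 Doses were 3 mg/kg once or twice weekly and 5 mg/kg once weekly over 18 days, with one group monitored to day 42.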

[7] = Plasma protein binding in mouse by LC/MS/MS analysis; assay type: ADME, cell-free; conditions: read-out: PPB (converted)
[8] = Plasma protein binding in human LC/MS/MS analysis; assay type: ADME, cell-free; conditions: read-out: PPB (converted)
[9] = Half life in mouse at 3 mg/kg, iv administered as bolus injection; assay type: ADME, organism-based; conditions: in vivo; summary of the method: as §1
MDA-MB-468 [10] = test: Antitumor activity against human MDA-MB-468 cells xenografted in Balb/c mouse model assessed as tumor regression at 3 mg/kg, iv twice weekly or 5 mg/kg, iv once weekly administered as bolus injection for 18 days; assay type: functional, organism-based; conditions: dose 3-5 mg/kg, time 18.0 day
Summary of the method: (§2)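 Dosing regimens were 3 mg/kg once weekly, 3 mg/kg twice weekly, or 5 mg/kg once weekly. Dosing ran 18 days. After dosing stopped, the 5 mg/kg once-weekly group was followed to day 42. Read-out was tumour growth/regression.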

MDA-MB-468 [11] = test: Antitumor activity against human MDA-MB-468 cells xenografted in Balb/c mouse model assessed as tumor regression 5 mg/kg, iv administered as bolus injection once weekly for 18 days and measured upto 42 days; assay type: functional, organism-based; conditions: time <= 42.0 day; summary of the method: as §2
MDA-MB-468 [12] = test: Antitumor activity against human MDA-MB-468 cells xenografted in Balb/c mouse model assessed as tumor regression at 3 mg/kg, iv administered as bolus injection once weekly for 18 days; assay type: functional, organism-based; conditions: time 18.0 day; summary of the method: as §2

| SMILES | half-life [1] | Ki (Nectin-4) | half-life [2] | solubility thermodynamic [3] | Vd [4] | clearance [5] | Activity [6] | fraction unbound [7] | fraction unbound [8] | half-life [9] | Activity (MDA-MB-468 [10]) | Activity (MDA-MB-468 [11]) | Activity (MDA-MB-468 [12]) |
| --- | --- | --- | --- | --- | --- | --- | --- | --- | --- | --- | --- | --- | --- |
| CC[C@H](C)[C@@H]1NC(=O)[C@@H]2CCCN2C(=O)[C@H](Cc2c[nH]c3ccccc23)NC(=O)[C@H](CO)NC(=O)[C@H](Cc2c[nH]c3ccccc23)NC(=O)[C@H](CC(N)=O)NC(=O)[C@H](CCCCN)NC(=O)[C@H](CCSC)NC(=O)[C@@H]2CSCCC(=O)N3CN(CN(C3)C(=O)CCSC[C@@H](NC(C)=O)C(=O)N3CCC[C@H]3C(=O)N[C@@H](Cc3ccccc3)C(=O)NCC(=O)N2)C(=O)CCSC[C@@H](C(=O)N[C@H](C(=O)N[C@@H](CC(N)=O)C(=O)N[C@@H](CCCCN)C(N)=O)[C@@H](C)O)NC(=O)[C@H](Cc2c[nH]c3ccccc23)NC1=O (Ac-[dC]PFGCMKNWSWPIWCTNK-NH2; linker 1-5-15 via TATA) | > 24 h | 0.0135 µM | 2.2 h | 4400 µg/mL (≈ 1770 µM) |  |  |  |  |  |  |  |  |  |
| CC[C@H](C)[C@@H]([C@H](CC(=O)N1CCCC1[C@@H](OC)[C@H](C)C(=O)N[C@@H](C)[C@H](O)c1ccccc1)OC)N(C)C(=O)[C@@H](NC(=O)[C@H](C(C)C)N(C)C(=O)OCc1ccc(NC(=O)[C@H](CCCNC(N)=O)NC(=O)[C@@H](NC(=O)CCCC(=O)NCCC(=O)N(C)CC(=O)N(C)CC(=O)N(C)CC(=O)N(C)CC(=O)N(C)CC(=O)N(C)CC(=O)N(C)CC(=O)N(C)CC(=O)N(C)CC(=O)N(C)CC(=O)N[C@@H](C)N[C@@H](CCCCNC(=N)N)C(=O)N[C@@H](CC(=O)O)C(=O)N[C@H]2CSCCC(=O)N3CN4CCC(=O)SC[C@H](NC(=O)[C@H](CC(C)C)NC(=O)[C@@H]5CCCN5C(=O)[C@H](CC(N)=O)NC(=O)[C@H](C(C)C)NC(=O)[C@H](CC(C)C)NC(=O)C5C[C@@H](O)CN5C2=O)C(=O)N[C@@H](CC(C)C)C(=O)N[C@@H](Cc2c[nH]cn2)C(=O)N2CCCC2C(=O)N[C@@H](CC(=O)O)C(=O)N[C@@H](Cc2c[nH]c5ccccc25)C(=O)N[C@@H](Cc2c[nH]c5ccccc25)C(=O)NC(CCCCNC(=N)N)C(=O)N[C@H](C(N)=O)CSCCC(=O)N(C4)C3)C(C)C)cc1)C(C)C (stereo partly specified) | > 57.8 h |  | 4.4 h | 800 µg/mL (≈ 175 µM) | 0.25 L/kg | 3.5 mL/min/kg | Non-Toxic | 0.118 | 0.207 | 1 h | Active | Active | Active |
